Laboratory results reported in ChEMBL document CHEMBL2040727, “Substituted thiazoles VI. Synthesis and antitumor activity of new 2-acetamido- and 2 or 3-propanamido-thiazole analogs” (2012).

Experiments:
Type in all cases: functional
NCI-H460 = assay: Growth inhibition of human NCI-H460 cells at 10 uM after 48 hrs by coulter counter analysis; conditions: NCI-H460, 48 h, read-out: GI
In short: (§1)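 Single-dose NCI 60-line panel screen of test compounds. Cells grown in RPMI 1640 with 10% FBS. Compounds dissolved in DMSO, then diluted in phosphate buffer saline (final DMSO below 1%). Wells run in duplicate at 6 × 10⁴ cells/ml. Controls held PBS and DMSO at matching dilutions. Incubation 48 h at 37 °C under humidified 5% CO2. Cells diluted tenfold in saline and counted by Coulter counter. Percent growth inhibition taken from mean-graph of treated-cell growth.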

786-0 = assay: Growth inhibition of human 786-0 cells at 10 uM after 48 hrs by coulter counter analysis; conditions: 786-0, 48 h, read-out: GI; in short: as §1
MDA-MB-231 = assay: Growth inhibition of human MDA-MB-231 cells at 10 uM after 48 hrs by coulter counter analysis; conditions: MDA-MB-231, 48 h, read-out: GI; in short: as §1
RPMI-8226 = assay: Growth inhibition of human RPMI8226 cells at 10 uM after 48 hrs by coulter counter analysis; conditions: RPMI-8226, 48 h, read-out: GI; in short: as §1
SNB-75 = assay: Growth inhibition of human SNB75 cells at 10 uM after 48 hrs by coulter counter analysis; conditions: SNB-75, 48 h, read-out: GI
In short: (§2)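 Single-dose screen in the NCI 60 cell line panel. Cells grown in RPMI 1640 with 10% FBS. Compounds dissolved in DMSO and diluted in phosphate buffered saline, final DMSO under 1%. Duplicate wells seeded from culture at 6 × 10⁴ cells/ml. Incubated 48 h at 37 °C, humidified, 5% CO2. Cells diluted tenfold in saline and Coulter-counted. Percent growth inhibition computed against PBS/DMSO controls.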

U-251 = assay: Growth inhibition of human U251 cells at 10 uM after 48 hrs by coulter counter analysis; conditions: U-251, 48 h, read-out: GI; in short: as §2
HT-29 = assay: Growth inhibition of human HT-29 cells at 10 uM after 48 hrs by coulter counter analysis; conditions: HT-29, 48 h, read-out: GI; in short: as §1
NCI-H322M = assay: Growth inhibition of human NCI-H322M cells at 10 uM after 48 hrs by coulter counter analysis; conditions: read-out: GI; in short: as §1
EKVX = assay: Growth inhibition of human EKVX cells at 10 uM after 48 hrs by coulter counter analysis; conditions: read-out: GI; in short: as §1
NCI-H23 = assay: Growth inhibition of human NCI-H23 cells at 10 uM after 48 hrs by coulter counter analysis; conditions: NCI-H23, 48 h, read-out: GI; in short: as §1
MDA-MB-468 = assay: Growth inhibition of human MDA-MB-468 cells at 10 uM after 48 hrs by coulter counter analysis; conditions: MDA-MB-468, 48 h, read-out: GI; in short: as §1
A549 = assay: Growth inhibition of human A549/ATCC cells at 10 uM after 48 hrs by coulter counter analysis; conditions: A549, 48 h, read-out: GI; in short: as §1
BT-549 = assay: Growth inhibition of human BT549 cells at 10 uM after 48 hrs by coulter counter analysis; conditions: BT-549, 48 h, read-out: GI; in short: as §1
OVCAR-3 = assay: Growth inhibition of human OVCAR3 cells at 10 uM after 48 hrs by coulter counter analysis; conditions: OVCAR-3, 48 h, read-out: GI; in short: as §1
UO-31 = assay: Growth inhibition of human UO31 cells at 10 uM after 48 hrs by coulter counter analysis; conditions: UO-31, 48 h, read-out: GI; in short: as §2
SK-MEL-28 = assay: Growth inhibition of human SK-MEL-28 cells at 10 uM after 48 hrs by coulter counter analysis; conditions: SK-MEL-28, 48 h, read-out: GI; in short: as §1
HOP-92 = assay: Growth inhibition of human HOP92 cells at 10 uM after 48 hrs by coulter counter analysis; conditions: HOP-92, 48 h, read-out: GI; in short: as §1
DU-145 = assay: Growth inhibition of human DU145 cells at 10 uM after 48 hrs by coulter counter analysis; conditions: DU-145, 48 h, read-out: GI; in short: as §1
NCI-H226 = assay: Growth inhibition of human NCI-H226 cells at 10 uM after 48 hrs by coulter counter analysis; conditions: NCI-H226, 48 h, read-out: GI; in short: as §1
[1] = Growth inhibition of human NCI-ADR-RES cells at 10 uM after 48 hrs by coulter counter analysis; conditions: read-out: GI; in short: as §1
KM12 = assay: Growth inhibition of human KM12 cells at 10 uM after 48 hrs by coulter counter analysis; conditions: KM12, 48 h, read-out: GI; in short: as §1
HOP-62 = assay: Growth inhibition of human HOP62 cells at 10 uM after 48 hrs by coulter counter analysis; conditions: HOP-62, 48 h, read-out: GI; in short: as §1
ACHN = assay: Growth inhibition of human ACHN cells at 10 uM after 48 hrs by coulter counter analysis; conditions: read-out: GI; in short: as §1
HCT-116 = assay: Growth inhibition of human HCT116 cells at 10 uM after 48 hrs by coulter counter analysis; conditions: HCT-116, 48 h, read-out: GI; in short: as §1
CAKI-1 = assay: Growth inhibition of human Caki1 cells at 10 uM after 48 hrs by coulter counter analysis; conditions: CAKI-1, 48 h, read-out: GI; in short: as §1
SK-MEL-5 = assay: Growth inhibition of human SK-MEL-5 cells at 10 uM after 48 hrs by coulter counter analysis; conditions: SK-MEL-5, 48 h, read-out: GI; in short: as §1
OVCAR-8 = assay: Growth inhibition of human OVCAR8 cells at 10 uM after 48 hrs by coulter counter analysis; conditions: OVCAR-8, 48 h, read-out: GI; in short: as §1
K562 = assay: Growth inhibition of human K562 cells at 10 uM after 48 hrs by coulter counter analysis; conditions: K562, 48 h, read-out: GI; in short: as §1
OVCAR-5 = assay: Growth inhibition of human OVCAR5 cells at 10 uM after 48 hrs by coulter counter analysis; conditions: OVCAR-5, 48 h, read-out: GI; in short: as §1
SN12C = assay: Growth inhibition of human SN12C cells at 10 uM after 48 hrs by coulter counter analysis; conditions: read-out: GI; in short: as §1
PC-3 = assay: Growth inhibition of human PC3 cells at 10 uM after 48 hrs by coulter counter analysis; conditions: PC-3, 48 h, read-out: GI; in short: as §1
SR = assay: Growth inhibition of human SR cells at 10 uM after 48 hrs by coulter counter analysis; conditions: read-out: GI; in short: as §2
SF-295 = assay: Growth inhibition of human SF295 cells at 10 uM after 48 hrs by coulter counter analysis; conditions: SF-295, 48 h, read-out: GI; in short: as §1
SW-620 = assay: Growth inhibition of human SW620 cells at 10 uM after 48 hrs by coulter counter analysis; conditions: SW-620, 48 h, read-out: GI; in short: as §2
CCRF-CEM = assay: Growth inhibition of human CCRF-CEM cells at 10 uM after 48 hrs by coulter counter analysis; conditions: read-out: GI; in short: as §1
T47D = assay: Growth inhibition of human T47D cells at 10 uM after 48 hrs by coulter counter analysis; conditions: read-out: GI; in short: as §2

| Structure (SMILES) | inhibition of growth at 10 µM (NCI-H460) [%] | inhibition of growth at 10 µM (786-0) [%] | inhibition of growth at 10 µM (MDA-MB-231) [%] | inhibition of growth at 10 µM (RPMI-8226) [%] | inhibition of growth at 10 µM (SNB-75) [%] | inhibition of growth at 10 µM (U-251) [%] | inhibition of growth at 10 µM (HT-29) [%] | inhibition of growth at 10 µM (NCI-H322M) [%] | inhibition of growth at 10 µM (EKVX) [%] | inhibition of growth at 10 µM (NCI-H23) [%] | inhibition of growth at 10 µM (MDA-MB-468) [%] | inhibition of growth at 10 µM (A549) [%] | inhibition of growth at 10 µM (BT-549) [%] | inhibition of growth at 10 µM (OVCAR-3) [%] | inhibition of growth at 10 µM (UO-31) [%] | inhibition of growth at 10 µM (SK-MEL-28) [%] | inhibition of growth at 10 µM (HOP-92) [%] | inhibition of growth at 10 µM (DU-145) [%] | inhibition of growth at 10 µM (NCI-H226) [%] | inhibition of growth at 10 µM [1] [%] | further results |
| --- | --- | --- | --- | --- | --- | --- | --- | --- | --- | --- | --- | --- | --- | --- | --- | --- | --- | --- | --- | --- | --- |
| Cc1cnc(NC(=O)CN2CCN(C)CC2)s1 | < 10 | < 10 | < 10 | < 10 | < 10 | < 10 | < 10 | < 10 | < 10 | < 10 | < 10 | < 10 | < 10 | < 10 | 10.2 | < 10 | < 10 | < 10 | < 10 | < 10 | inhibition of growth at 10 µM (KM12): < 10%; inhibition of growth at 10 µM (HOP-62): < 10%; inhibition of growth at 10 µM (ACHN): < 10%; inhibition of growth at 10 µM (HCT-116): < 10%; inhibition of growth at 10 µM (CAKI-1): < 10%; inhibition of growth at 10 µM (SK-MEL-5): < 10%; inhibition of growth at 10 µM (OVCAR-8): < 10%; inhibition of growth at 10 µM (K562): < 10%; inhibition of growth at 10 µM (OVCAR-5): < 10%; inhibition of growth at 10 µM (SN12C): < 10%; inhibition of growth at 10 µM (PC-3): < 10%; inhibition of growth at 10 µM (SR): 51.8%; inhibition of growth at 10 µM (SF-295): < 10%; inhibition of growth at 10 µM (SW-620): < 10%; inhibition of growth at 10 µM (CCRF-CEM): 75.5%; inhibition of growth at 10 µM (T47D): < 10% |
| Cc1cnc(NC(=O)CN2CCN(c3ccccc3)CC2)s1 | < 10 | < 10 | < 10 | < 10 | < 10 | < 10 | < 10 | < 10 | 12.1 | < 10 | < 10 | < 10 | < 10 | < 10 | 13.1 | < 10 | < 10 | < 10 | < 10 | < 10 | inhibition of growth at 10 µM (KM12): < 10%; inhibition of growth at 10 µM (HOP-62): < 10%; inhibition of growth at 10 µM (ACHN): < 10%; inhibition of growth at 10 µM (HCT-116): < 10%; inhibition of growth at 10 µM (CAKI-1): < 10%; inhibition of growth at 10 µM (SK-MEL-5): < 10%; inhibition of growth at 10 µM (OVCAR-8): < 10%; inhibition of growth at 10 µM (K562): < 10%; inhibition of growth at 10 µM (OVCAR-5): < 10%; inhibition of growth at 10 µM (SN12C): < 10%; inhibition of growth at 10 µM (PC-3): < 10%; inhibition of growth at 10 µM (SR): < 10%; inhibition of growth at 10 µM (SF-295): < 10%; inhibition of growth at 10 µM (SW-620): < 10%; inhibition of growth at 10 µM (CCRF-CEM): 69.3%; inhibition of growth at 10 µM (T47D): < 10% |
